Only some compounds are listed: those with a hit (about 3.1% of all), similar ones and a draw of the others.
core dimer inh – blocks dimerization of HCV core protein. 300,000 compounds, 0.33% hits. TR-FRET GST/Flag-core106 dimerization, 1536-well. inhibition, % at 5 µM;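 active means inhibition above the mean of all tested compounds plus 3 SD, set per screening campaign, cut at about 45% in these data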
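Material: GST/Flag-tagged HCV core106 proteins. Incubation: 4 h, 22.5 °C incubation. Read-out basis: inhibition (%) from 671 over 617 nm ratio. Measured by: TR-FRET, excitation 340 nm, emission 617 and 671 nm.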
IMP-1 inhibitor – blocks Pseudomonas aeruginosa IMP-1 metallo-beta-lactamase; purified IMP-1, nitrocefin hydrolysis, epi-absorbance fluorescence; inhibition, % at 5.6 µM; AID 1556; 290,000 compounds, 0.45% hits;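 active means inhibition above the mean plus 3 SD of all compounds in the same screening run, cut at about 4.5% in these data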
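system = purified recombinant IMP-1 beta-lactamase | amount = 0.2 nM IMP-1, as dispensed | medium = HEPES buffer pH 7.1 with ZnSO4 and Brij 35 | times = 25 °C, 15 min preincubation, 25 min reaction | detection = plate fluorescence quenching by hydrolysis product, ex 480/em 530 nm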
NS3 helicase inh – HCV NS3 helicase inhibition; NS3 helicase DNA unwinding, Cy5 molecular beacon fluorescence; inhibition, % at 10.9 µM; 290,000 compounds, 0.56% hits; AID 1800;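 active means inhibition above the mean of all tested compounds plus 3 SD, set per campaign, cut at about 35% in these data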
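test system = hepatitis C virus NS3 helicase domain fragment enzyme | reagent = annealed dual-labelled DNA beacon duplex, ATP-started | times = 1 h at 25 °C | detection = Cy5 fluorescence, 0 and 60 min reads | read-out basis = percent inhibition from t60/t0 fluorescence ratio | control set = DMSO and thioflavine S | replication = one well per compound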
UBC9 SUMO inh – blocks human SUMOylation mediated by UBC9; P63279; HTRF SUMOylation assay, SAE1/SAE2 + UBC9, in vitro; inhibition, % at 35 µM; 290,000 compounds, 0.36% hits; AID 2006; in the data active means inhibition above about 50%, passing the limit was not always enough
Target sequence (P63279 whole entry, looked up): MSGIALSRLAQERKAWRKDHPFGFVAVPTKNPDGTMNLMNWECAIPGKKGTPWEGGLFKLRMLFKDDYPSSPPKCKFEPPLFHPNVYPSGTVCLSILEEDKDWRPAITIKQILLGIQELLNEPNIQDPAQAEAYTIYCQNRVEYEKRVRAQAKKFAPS
VIM-2 inh – inhibitors of Pseudomonas aeruginosa VIM-2 metallo-beta-lactamase. purified VIM-2, nitrocefin hydrolysis, epi-absorbance fluorescence. inhibition, % at 5.6 µM. 290,000 compounds, 0.89% hits. AID 1527;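 active means inhibition above the mean of all tested compounds plus 3 SD, cutoff set per screening run, cut at about 7.5% in these data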;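 further: red hydrolysis product quenches plate fluorescence so inhibitors raise well fluorescence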
PHOSPHO1 inh – PHOSPHO1 (human) inhibition; Q8TCT1; recombinant PHOSPHO1, absorbance phosphatase assay; inhibition, % at 13.3 µM; 290,000 compounds, 1.1% hits; AID 1565; in the data active means inhibition above about 60%
Target sequence (Q8TCT1 whole entry, looked up): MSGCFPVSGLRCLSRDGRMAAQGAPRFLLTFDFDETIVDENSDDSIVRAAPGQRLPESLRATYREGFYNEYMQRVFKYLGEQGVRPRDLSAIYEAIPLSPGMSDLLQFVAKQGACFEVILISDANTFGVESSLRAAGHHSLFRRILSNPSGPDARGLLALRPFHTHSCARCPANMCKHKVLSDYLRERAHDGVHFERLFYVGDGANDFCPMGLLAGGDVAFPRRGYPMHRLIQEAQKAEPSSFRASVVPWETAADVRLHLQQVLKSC
A number is an active result; n = inactive; u = inconclusive; x = no result shown.

SMILES	core dimer inh	IMP-1 inhibitor	NS3 helicase inh	UBC9 SUMO inh	VIM-2 inh	PHOSPHO1 inh
CN(C)S(=O)(=O)c1ccc(NC(=O)c2ccc([N+](=O)[O-])cc2)cc1	n	n	n	n	n	n
N#CCC(=O)Nc1ccc(C(=O)N2CCN(c3ccccn3)CC2)cc1	n	n	n	n	n	n
O=C(O)c1cccc2c1C(=O)c1ccccc1C2=O	n	n	n	n	n	n
CCCN1CCc2c(sc(NC(=O)c3ccc(S(=O)(=O)N4CCN(C(=O)OCC)CC4)cc3)c2C(N)=O)C1	n	n	n	n	n	n
S=C(NN=C1C2CC3CC(C2)CC1C3)Nc1ccccc1	n	n	n	n	n	92
Cc1ccc(NC(=O)CCc2c(C)nc3ncnn3c2C)nc1	n	5.2	n	n	n	n
CN(Cc1nccn1C)C(=O)c1cc(COc2ccc3ncccc3c2)on1	n	n	n	n	10.0	n
CC(C)N(Cc1ccccc1)C(=O)CN1C(=O)NC(Cc2ccccc2)(c2ccccc2)C1=O (stereo unspecified)	n	n	n	n	n	n
CC(C)c1ccc(O)c(NC(=S)NC(=O)c2ccc3c(c2)OCO3)c1	n	n	n	n	n	n
O=C(O)CCSCC(=O)c1ccc2c(c1)OCCO2	n	n	n	n	n	78
CN(C)S(=O)(=O)c1cccc(NC(=S)NC2CCCCC2)c1	n	n	n	n	n	n
Cc1ccc2oc(=O)c3cc(C(=O)NCCCN4CCCCCC4)sc3c2c1	n	n	n	n	9.6	n
CCc1cc(C(=O)N=Nc2c(O)[nH]c3ccc([N+](=O)[O-])cc23)c2ccccc2n1	58	n	n	n	n	n
CCN(CC)c1nc(C(F)(F)F)nc2c1nnn2Cc1ccccc1	n	n	n	n	n	n
O=C(Cc1ccc(-c2ccccc2)cc1)Nc1ncccc1O	n	33	n	n	n	n
CCOC(=O)c1ccc(N=c2ssnc2Cl)cc1	x	n	n	n	n	77
CCCS(=O)(=O)N1CCN(Cc2ccncc2)CC1	n	5.1	n	n	n	n
CN1CC(=O)N(CC(=O)N2N=C(c3ccc(Cl)cc3)CC2c2ccco2)C1=O (stereo unspecified)	n	n	n	n	n	n
Cc1cc(Cl)ccc1OCC(=O)Nc1ccccc1N1CCOCC1	n	n	n	n	n	n
N#Cc1c(/N=C/c2ccco2)sc2c1CCC2	n	n	n	n	n	n
Cc1ccc(C)c2nc3sc(C(=O)N4CCCc5ccccc54)c(N)c3cc12	n	n	n	n	n	n
O=C(c1ccc(S(=O)(=O)N2CCCCCC2)cc1)N1CCC(CN2C(=O)c3cccc4cccc(c34)C2=O)CC1	n	5.2	n	n	n	n
S=c1nc[nH]c2c1sc1nc(-c3ccccc3)c3c(c12)CCCC3	n	16	n	n	n	n
CNc1nc(-c2c[nH]c3ccccc23)cs1	n	n	n	n	n	100
Cc1cccc2c(N=Nc3ccc(S(=O)(=O)Nc4ccc(Cl)cc4)cc3[N+](=O)[O-])c(O)[nH]c12	49.1	n	n	68.5	n	n
SMILES	core dimer inh	IMP-1 inhibitor	NS3 helicase inh	UBC9 SUMO inh	VIM-2 inh	PHOSPHO1 inh
COc1ccc(-c2csc(Nc3cccnc3)n2)cc1OC	n	n	n	n	12	n
CN(C)S(=O)(=O)N1CCN(CC(=O)Nc2ccc(F)cc2)CC1	n	n	n	n	n	n
Cc1ccc2oc(=O)c3cc(C(=O)NCCCN4CCc5ccccc5C4)sc3c2c1	n	n	n	n	n	n
Cc1cc(NC(=O)c2cc(-c3ccncc3)nc3c(C)cccc23)no1	54.1	n	n	n	n	n
CC(=O)Nc1ccc(NC(=O)C(OC(=O)c2ccccc2)C(OC(=O)c2ccccc2)C(=O)O)cc1 (stereo unspecified)	n	n	n	n	n	n
CC12CCC(=O)N1C(C(=O)Nc1nc3c(F)cc(F)cc3s1)CS2 (stereo unspecified)	n	11	n	n	n	n
O=C(Nc1cccc(F)c1)C1CCCN(S(=O)(=O)c2ccc(-n3cnnn3)cc2)C1 (stereo unspecified)	n	n	n	n	n	n
O=C(O)CCN1C(=O)/C(=C/c2ccc(-c3nc4ccccc4s3)o2)SC1=S	n	n	n	n	n	101
Cc1cc(=O)[nH]c(-n2[nH]c3c(c2=O)CCCC3)n1	n	14	n	n	n	n
CCOc1cc(C(=O)OCC(=O)N(C)c2ccccc2)cc(OCC)c1OCC	n	12.2	n	n	n	n
O=C(Nc1ccc2c(c1)OCO2)C1CCN(C(=O)c2ccc(Br)cc2)CC1	n	n	n	n	n	n
COc1ccc(OC)c(NC(=O)CSc2nnc(Cc3cccn3C)n2CCc2ccccc2)c1	n	n	n	n	n	69
CCCC(NC(=S)NCC1CCCO1)C12CC3CC(CC(C3)C1)C2 (stereo unspecified)	n	n	n	n	n	n
Cc1cc(C)n2cnnc2n1	n	n	n	n	n	n
CCOC(=O)c1nc2sc3c(c2c(=O)[nH]1)CCCC3	n	n	n	n	n	n
CCSc1nnc(-c2ccc(S(=O)(=O)N3CCOCC3)cc2)n1CC1CCCO1 (stereo unspecified)	n	n	n	n	n	n
O=C(/C=C/c1ccc(S(=O)(=O)N2CCOCC2)cc1)NCCCn1ccnc1	n	n	n	n	n	n
COc1ccc(OC)c2c1C(=O)C(Cl)=C(Cl)C2=O	n	n	n	n	8.3	n
S=c1[nH]nc(-c2ccncc2)n1/N=C/C=C/c1ccco1	n	n	n	90.6	n	n
CC(C)(C)NC(=O)CSc1nnc(NC(=O)c2ccccc2Cl)s1	n	n	n	n	n	n
COC(=O)c1ccc(=O)c2nc3/c(=C/O)c(O)cc(=O)c3[nH]c12	n	n	n	u	17.6	n
COc1ccc(Nc2nnc(-c3ccncc3)s2)cc1Cl	n	17.0	n	n	n	n
O=C1NC2(CCCCO2)CO1 (stereo unspecified)	n	n	n	n	n	n
c1ccc(-c2nn3c(-c4ccco4)nnc3s2)nc1	n	n	n	n	9.7	n
COc1ccc(-c2c(NC(=O)c3ccco3)oc3ccccc3c2=O)cc1OC	n	n	n	n	n	n
SMILES	core dimer inh	IMP-1 inhibitor	NS3 helicase inh	UBC9 SUMO inh	VIM-2 inh	PHOSPHO1 inh
C=CCNC(=O)C(=O)N/N=C/c1ccco1	n	n	n	n	n	n
O=c1[nH]c(CN2CCc3ccccc32)nc2scc(-c3cccs3)c12	47.7	n	n	n	n	63.6
CNC(C)C#Cc1ccc2oc3cc(C)c(C)cc3c(=O)c2c1 (stereo unspecified)	n	x	x	x	x	x
Fc1ccc(-c2cc(C(F)(F)F)nc(-n3cccn3)n2)cc1	n	n	n	n	n	n
S=c1[nH]nc(CCCc2n[nH]c(=S)o2)o1	n	n	n	n	n	n
COc1ccc(NC(=O)NCCCCc2ccccc2)c(OC)c1	n	n	n	n	n	n

High-throughput results (PubChem)
